# TMEM16A inh = mouse TMEM16A channel inhibition, primary screen | 1.2% of 310,000 active | HEK293 TMEM16A/YFP iodide influx fluorescence, ionomycin | normalized B-score (activity score, 25-100; higher = stronger inhibition) at 10 µM | Q8BHY3;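 active = ratio plate-corrected score three or more library SD toward inhibition, starting fluorescence score within five deviations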;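 also: score derived from kinetic fluorescence span divided by baseline fluorescence per well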
# Target sequence (Q8BHY3 whole entry, looked up): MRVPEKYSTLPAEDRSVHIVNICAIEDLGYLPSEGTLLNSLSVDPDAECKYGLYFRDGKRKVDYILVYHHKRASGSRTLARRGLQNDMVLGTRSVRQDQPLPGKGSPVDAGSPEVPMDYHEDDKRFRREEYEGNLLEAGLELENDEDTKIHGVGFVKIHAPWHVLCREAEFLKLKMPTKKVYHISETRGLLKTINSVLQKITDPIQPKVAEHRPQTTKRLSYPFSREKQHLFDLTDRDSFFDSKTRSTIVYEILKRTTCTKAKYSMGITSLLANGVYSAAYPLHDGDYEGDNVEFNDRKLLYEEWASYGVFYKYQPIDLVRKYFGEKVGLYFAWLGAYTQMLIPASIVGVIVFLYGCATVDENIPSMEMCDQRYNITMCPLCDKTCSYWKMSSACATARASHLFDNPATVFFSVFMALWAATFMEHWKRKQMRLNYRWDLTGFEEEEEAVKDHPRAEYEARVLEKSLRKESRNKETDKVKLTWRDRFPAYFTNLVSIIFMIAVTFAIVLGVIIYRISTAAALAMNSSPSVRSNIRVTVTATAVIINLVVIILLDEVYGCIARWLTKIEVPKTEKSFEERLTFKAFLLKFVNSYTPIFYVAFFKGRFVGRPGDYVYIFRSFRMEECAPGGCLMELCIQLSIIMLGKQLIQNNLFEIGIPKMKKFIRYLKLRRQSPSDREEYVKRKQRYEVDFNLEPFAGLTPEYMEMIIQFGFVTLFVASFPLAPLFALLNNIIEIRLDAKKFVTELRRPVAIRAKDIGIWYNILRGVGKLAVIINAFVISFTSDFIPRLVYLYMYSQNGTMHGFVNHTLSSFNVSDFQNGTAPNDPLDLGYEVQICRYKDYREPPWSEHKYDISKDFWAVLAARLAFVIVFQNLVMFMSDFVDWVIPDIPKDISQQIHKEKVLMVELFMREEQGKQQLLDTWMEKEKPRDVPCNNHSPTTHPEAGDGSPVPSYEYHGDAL
# CRFR2-BP ag = CRF-BP/CRF-R2 complex agonism; HEK293 CRF-R2/CRF-BP, calcium dye fluorescence (FLIPR); percent of saturating CRF peptide response; activation, % at 13.2 µM; 0.46% of 350,000 active;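 active = activation of at least 50%, plus an integration ratio under a set limit after plate pattern correction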;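 also: plate controls were neutral control wells without compound for no effect and CRF at EC100 for full effect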
# TAAR1 antagonist = human TAAR1 antagonism | Q96RJ0 | CHO RD-HGA16 TAAR1, Fluo-8 calcium fluorescence, antagonist | inhibition, % at 3 µM | 1.5% of 360,000 active;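 active = inhibition above a per-plate cutoff, the mean inhibition of test compounds on that plate plus 3 SD, cut at about 49% in these data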;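 also: 0% = DMSO plus EC80 beta-PEA response and 100% = DMSO alone without agonist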
#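 test system = CHO RD-HGA16 cells bearing hTAAR1 | replication = singlicate | controls = DMSO-only wells and EC80 β-PEA-stimulated wells | reagent = EC80 β-phenethylamine stimulus | read-out basis = percent inhibition of PEA-evoked calcium signal, max/basal emission ratio | schedule = seeding 17-24 h prior, 75-min 37 °C, 30-min RT dye loading | signal = kinetic Fluo-8 calcium fluorescence measurement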
# TAAR1 agonist = human TAAR1 agonism; Q96RJ0; CHO RD-HGA16 TAAR1, Fluo-8 calcium fluorescence; vehicle wells 0%, saturating PEA agonist 100%; activation, % at 3 µM; 0.99% of 360,000 active; AID 624467;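 active = activation above the mean activation of all test compounds in the run plus 3 SD, cut at about 38% in these data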
#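 Test system: RD-HGA16 (CHO) cells co-expressing Gα16 and hTAAR1 | Doses: Single dose, 3 µM | Schedule: 17-24 h seeding, 75 min 37 °C dye, 30 min RT | Evaluation: % activation from peak over basal fluorescence ratio, DMSO-to-PEA scaled | Technique: Kinetic Fluo-8 calcium fluorescence | Benchmarks: Low control DMSO, high control PEA (EC100)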
# CRFBP-R2 block = antagonists of CRF-binding protein/CRF-R2 receptor complex | HEK293 CRF-R2/CRF-BP, CRF-induced calcium fluorescence | inhibition, % at 11.8 µM | 0.59% of 350,000 active;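 active = inhibition of the ligand-induced calcium signal above about 50% at the single tested concentration, limit read from the data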
# ANO1 activ = activates or potentiates the mouse TMEM16A chloride channel. HEK293 TMEM16A/YFP-H148Q/I152L, iodide quench fluorescence; stronger effect = lower value. 0.3% of 340,000 active. B-score at 10 µM. Q8BHY3. AID 623877;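 active = fluorescence-ratio B-score plate-corrected deviation score at least 3 library SD below zero, with starting fluorescence score within 5 deviations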;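 also: channel opened by trigger with iodide after compound preincubation; score built on the fluorescence ratio of max minus min over baseline; more negative score means more quench and so TMEM16A activation or potentiation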
# TMEM16A reconf = re-confirmation of mouse TMEM16A chloride channel inhibitors; HEK293 TMEM16A/YFP-H148Q, iodide quench fluorescence; ionomycin added to raise cell calcium; inhibition, % at 10 µM; AID 652189; shares compounds with TMEM16A inh; 39% of 2,300 active;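 active = mean duplicate percent inhibition, scaled so buffer wells are 0 and the reference blocker 100, over three buffer SD above buffer mean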
# TMEM16A Ca cntr = counter-screen for TMEM16A inhibitors: effect on calcium mobilization; 2% of 2,300 active; shares compounds with TMEM16A inh; TMEM16A/YFP HEK293, Fluo4 calcium mobilization; calcium response (% of ionomycin), % at 10 µM;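 active = duplicate-averaged calcium signal over 20% of the ionomycin maximum, relative to buffer baseline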;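 also: each well's signal is peak minus trough fluorescence divided by its pre-addition baseline; 0% = buffer wells and 100% = ionomycin wells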
# Parental YFP cnt = acts in parental YFP-HEK293 cells lacking TMEM16A, counter-screen. shares compounds with TMEM16A inh. iodide YFP quench, ionomycin. YFP ratio F(max-min)/F0 at 10 µM. 2,300 tested, under 10 active;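 active = yellow fluorescent protein signal ratio exceeding the buffer control mean by over 5 SD of those controls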;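 also: ratio is mean of duplicate wells from kinetic YFP trace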
# ClC-1 inh = rat ClC-1 inhibition, TMEM16A specificity screen | shares compounds with TMEM16A inh | CHO ClC-1-YFP, iodide influx fluorescence quench; iodide control reads 0, buffer control 100 | ratio percent, % at 10 µM | 2,300 tested, under 10 active | AID 652236;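 active = duplicate-mean ratio percent above the mean of iodide-only control wells, which defines zero, plus 5 of their SD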;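 also: higher percent means stronger block of ClC-1 iodide influx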
# An asterisk follows results filed as active; i = inactive; . = no result shown. Compounds with a hit are over-represented: about 3.9% of the library has one in this group of screens.
SMILES,TMEM16A inh,CRFR2-BP ag,TAAR1 antagonist,TAAR1 agonist,CRFBP-R2 block,ANO1 activ,TMEM16A reconf,TMEM16A Ca cntr,Parental YFP cnt,ClC-1 inh
Cc1cccc(NS(=O)(=O)c2nnc(NC(=O)c3ccc(Cl)cc3)s2)c1,i,0.0,-3.3,-1.6,-3.9,i,.,.,.,.
CC1=C(SCc2ccccc2)C(=O)c2ccccc2C1=O,.,-0.9,16.1,7.8,-18.4,i,.,.,.,.
Cc1csc(NC(=O)CCc2nc3ccccc3s2)n1,i,-0.8,-7.6,2.7,-1.3,i,.,.,.,.
CC1(c2ccc([N+](=O)[O-])cc2)NC(=O)NC1=O (stereo not given),i,0.1,8.5,-0.5,-2.6,i,.,.,.,.
COC(=O)C1CN(C(=O)COc2ccc(C)cc2)c2ccccc2O1 (stereo not given),i,-0.7,-8.4,2.5,1.5,i,.,.,.,.
CC(C)[C@H](NC(=O)c1ccccc1)C(=O)OCC(=O)N1CCN(C(=O)c2ccco2)CC1,i,0.3,-13.8,3.9,-2.1,i,.,.,.,.
CCC(C)Sc1ccc([C@@H]2[C@H]3C(=O)N(CC)C(=O)[C@H]3[C@]3(C(=O)OC)CCCCN23)cc1 (stereo not given in full),i,11.9,10.7,3.5,-20.1,i,27.5%*,i,-0.712,13.0
CC(=O)N/N=C(/c1ccccc1)C(O)c1ccccc1 (stereo not given),i,-0.3,-25.8,1.5,11.7,i,.,.,.,.
O=C(COc1ccc(Cl)cc1Cl)OCC(=O)N1CCCc2ccccc21,i,1.6,-23.0,5.4,-23.3,i,.,.,.,.
Cc1ccc(Cn2ncc3c(N4CCN(c5ccc(C)cc5)CC4)ncnc32)cc1,100*,0.8,-0.4,5.2,4.4,i,23.5%*,i,-1.02,-10.0
COC(=O)c1sc(NC(=O)c2cc(-c3ccccc3)nc3ccccc23)c(C#N)c1C,100*,53.9*,34.9,10.7,20.9,i,42.0%*,i,-1.04,-22.0
COc1ccc(OC)c(S(=O)(=O)Nc2ccc(Oc3ccccc3)cc2)c1,25*,-0.5,26.6,26.8,-30.7,i,i,i,-1.14,-13.0
Cc1ccc(C(=O)NCCC(=O)N2CCC3(CC2)NCCc2[nH]cnc23)cc1C,i,0.6,-17.4,5.1,-2.4,i,.,.,.,.
CN(C)c1ccccc1C(=O)N1CCCC(C(=O)c2ccc3ccccc3c2)C1 (stereo not given),100*,0.8,1.4,4.9,-9.4,i,i,i,-1.23,-8.0
CCOC(=O)c1c(-c2ccc(C)o2)csc1NC(=O)CN1CCOCC1,i,-4.0,19.5,13.6,21.3,i,.,.,.,.
O=C(Nc1cccc(-c2nnc(-c3ccco3)o2)c1)c1ccccc1,i,26.0,35.5,8.8,-86.3,i,.,.,.,.
COc1ccc(NC(=O)c2ccc(Cc3ccc(C)cc3)o2)cc1,25*,-1.6,0.7,-0.3,-10.0,i,i,i,-1.23,6.0
N#CC(C#N)=C1C=CC=CN1/C(=C\c1ccco1)C(=O)c1ccc(-c2ccccc2)cc1,i,2.5,28.1,1.9,-60.0,i,.,.,.,.
CCOc1ccc(-n2ccnc2SCC(=O)NCc2ccc3c(c2)OCO3)cc1,100*,-4.5,.,.,-5.5,i,20.0%*,i,-1.19,-7.5
COc1cccc2c1C(=O)C=C(C)C2=O,25*,-2.2,-0.3,3.3,16.4,i,i,24.5%*,-0.971,-8.5
C=C(C)COc1ccc2c(C)c(C)c(=O)oc2c1OCC(=C)C,i,3.7,12.3,7.2,-4.3,i,.,.,.,.
NC(=O)c1cc([N+](=O)[O-])ccc1NCc1ccc(O)cc1,i,-3.1,-3.0,12.4,5.7,i,.,.,.,.
CCCCSc1ccc2nc(-c3ccc(C#N)cc3)cn2c1,100*,0.1,50.5*,19.4,-8.1,i,16.0%*,i,-1.16,-8.0
CCOC(=O)c1c(C)n(C)c2ccc(OCC(O)Cn3c(C)nc4ccccc43)cc12 (stereo not given),100*,-1.2,33.4,10.4,-10.2,i,i,i,-1.07,-10.0
CCOc1ccc(Nc2cc(Nc3ccccc3OCC)nc(C=C(C#N)C#N)n2)cc1,i,2.0,-31.3,0.3,-8.5,i,i,i,-1.31,-2.5
SMILES,TMEM16A inh,CRFR2-BP ag,TAAR1 antagonist,TAAR1 agonist,CRFBP-R2 block,ANO1 activ,TMEM16A reconf,TMEM16A Ca cntr,Parental YFP cnt,ClC-1 inh
CCOC(=O)C1CCN(S(=O)(=O)c2ccc3c(c2)CCN3C(=O)C2CCC2)CC1,i,-1.4,.,.,8.0,i,.,.,.,.
Cn1c(CNS(=O)(=O)c2ccc(F)cc2)n[nH]c1=S,100*,-1.1,-0.8,11.2,2.6,i,i,i,-1.01,-10.5
C=CCOC(=O)C1=C(C)NC(SCC)=C(C#N)C1c1ccc(Cl)cc1 (stereo not given),100*,0.4,24.2,5.2,13.4,i,22.5%*,i,-1.25,-20.0
C=CCN1C(=NC(=O)COc2ccc(Cl)cc2)SC2CS(=O)(=O)CC21 (stereo not given),i,-0.8,-19.4,5.8,-2.2,i,.,.,.,.
CCOc1ccc(N2C(=O)C(=O)/C(=C(/O)c3ccccc3)C2c2ccccc2[N+](=O)[O-])cc1 (stereo not given),i,0.0,-47.6,3.3,-7.3,i,.,.,.,.
COc1ccc(CCNS(=O)(=O)c2ccc(OC)cc2)cc1,25*,1.0,-0.6,12.9,9.7,i,i,i,-0.776,-5.0
CC(=O)Nc1ccc(OC(F)(F)C(F)C(F)(F)F)c(NC(C)=O)c1 (stereo not given),100*,0.8,-9.2,2.7,5.8,i,i,i,-1.17,-6.5
Cc1cc(C(=O)N2CCN(C(=O)C3CCCO3)CC2)no1 (stereo not given),100*,-0.5,8.7,1.3,29.1,i,19.5%*,i,-0.963,-6.5

# High-throughput results from PubChem.
